Assay outcomes from PubChem.
Hits are enriched below; roughly 2.6% of the tested compounds scored in any of these assays.
Rad51 HR inh = Rad51 (human) homologous recombination inhibition | actives 0.085% (n = 200,000) | hRad51 DNA strand exchange, fluorescence dequenching | Q06609 | AID 1385 | inhibition, % at 10 µM;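 active = inhibition above 40% at the single screening dose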;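 also: 0% = DMSO control wells and 100% = blanks with heterologous ssDNA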
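material = hRad51 filaments on single-stranded DNA | reagent = Donor/quencher-labelled 47-bp dsDNA substrate | compound = 10 µM final, single point | schedule = strand-exchange reaction 15 min at room temperature | measured by = fluorescein emission 520 nm, excitation 485 nm | read-out basis = % inhibition versus plate control and blank means | benchmarks = plate controls and plate blanks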
CHT allo act = human CHT allosteric activation | Q9GZV3 | CHT-expressing cells, membrane potential dye, choline EC20; active compounds read high; LV-AA mutant CHT in HEK293 cells | B-score at 10 µM | actives 0.49% (n = 310,000) | AID 488977;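 active = initial fluorescence not abnormally high and integrated response B-score, plate-corrected, over 3 SD above library mean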
CHT inh = inhibitors of human choline transporter CHT. Q9GZV3. CHT-expressing cells, membrane potential dye, choline response; active compounds read low. B-score at 10 µM. actives 0.86% (n = 310,000);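 active = B-score over 3 SD under the library average, and starting fluorescence ratio not unusually high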;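 also: choline stimulus applied at its EC90 after an EC20 pre-addition; B-score computed on integrated fluorescence ratio after choline addition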
KCC2 mod = modulates chloride dependent transport by human KCC2. KCC2 cells, thallium flux FluoZin-2 fluorescence. B-score of Tl+ flux slope (higher = more flux/activation; lower = inhibition) at 10 µM. actives 2.2% (n = 190,000);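 active = thallium flux slope and its plate-corrected score both differing from the plate sample mean at a set confidence after two filtering rounds, in either direction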;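 also: slope of fluorescence scaled to starting intensity during 10 to 20 s after thallium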
Target sequence (Q9H2X9 whole entry, looked up): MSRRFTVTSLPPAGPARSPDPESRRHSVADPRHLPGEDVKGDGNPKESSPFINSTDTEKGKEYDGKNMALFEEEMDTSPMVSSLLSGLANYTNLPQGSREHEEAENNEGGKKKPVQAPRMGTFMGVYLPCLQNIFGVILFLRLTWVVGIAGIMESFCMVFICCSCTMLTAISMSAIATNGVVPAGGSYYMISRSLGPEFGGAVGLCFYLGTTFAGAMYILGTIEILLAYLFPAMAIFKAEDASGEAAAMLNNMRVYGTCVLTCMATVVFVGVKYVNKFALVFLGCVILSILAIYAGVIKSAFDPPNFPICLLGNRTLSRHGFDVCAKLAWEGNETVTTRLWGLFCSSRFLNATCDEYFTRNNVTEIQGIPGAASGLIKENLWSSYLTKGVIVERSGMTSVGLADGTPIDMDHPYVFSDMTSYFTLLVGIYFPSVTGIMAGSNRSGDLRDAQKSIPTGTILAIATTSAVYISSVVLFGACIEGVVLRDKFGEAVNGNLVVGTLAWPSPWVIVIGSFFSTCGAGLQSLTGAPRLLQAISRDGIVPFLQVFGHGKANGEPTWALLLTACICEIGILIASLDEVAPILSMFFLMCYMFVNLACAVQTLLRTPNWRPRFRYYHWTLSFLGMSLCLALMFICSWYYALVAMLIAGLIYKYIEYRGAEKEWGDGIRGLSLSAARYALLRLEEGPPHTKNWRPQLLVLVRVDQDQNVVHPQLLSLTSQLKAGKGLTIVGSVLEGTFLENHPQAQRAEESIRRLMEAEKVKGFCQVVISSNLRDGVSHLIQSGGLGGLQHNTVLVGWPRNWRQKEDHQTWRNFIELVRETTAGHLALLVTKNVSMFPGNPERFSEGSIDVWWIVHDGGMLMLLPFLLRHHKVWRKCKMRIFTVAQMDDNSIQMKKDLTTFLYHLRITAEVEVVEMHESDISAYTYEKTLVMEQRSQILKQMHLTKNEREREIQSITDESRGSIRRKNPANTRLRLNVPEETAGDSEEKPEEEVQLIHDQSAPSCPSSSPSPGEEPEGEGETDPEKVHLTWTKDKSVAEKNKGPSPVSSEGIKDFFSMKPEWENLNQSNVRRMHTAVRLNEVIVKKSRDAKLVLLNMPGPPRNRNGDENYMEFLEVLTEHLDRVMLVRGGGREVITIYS
KCC2 sec1 = KCC2 (human) modulation, secondary assay. shares compounds with KCC2 mod. HEK293-KCC2, thallium flux, FluoZin2 fluorescence; active compounds read high. normalised thallium flux (F/F0 slope) at 10 µM. actives 15% (n = 3,700). AID 1713;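 active = thallium flux slope above the same plate's solvent-only control mean plus 3 SD; inconclusive = the two replicate wells disagree; inactive = no significant difference from solvent-only control wells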
KCC2 bumet counter = thallium flux persisting under bumetanide in KCC2 cells, counter-screen secondary assay. HEK293-KCC2 + bumetanide/ouabain, thallium flux FluoZin2; active compounds read high. AID 1714. normalized thallium flux at 10 µM. shares compounds with KCC2 mod. actives 49% (n = 3,700);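 active = thallium entry rate above the same plate's blocked-transporter control wells by more than 3 SD; inconclusive = the two repeat wells disagree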;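 also: raw slope of fluorescence over initial fluorescence between 10 and 20 s after thallium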
KCC2 sec2 = confirmation of human KCC2 transport modulators | AID 1715 | shares compounds with KCC2 mod | actives 23% (n = 3,700) | HEK293-KCC2, thallium flux FluoZin2 fluorescence; actives lie on both sides; F/F0 rise rate, 10–20 s post-thallium | normalized thallium flux at 10 µM;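 active = thallium flux slope more than 3 SD above or below the plate's solvent-only control mean, mostly below; inconclusive = the two repeat wells disagreed; inactive = no significant shift from solvent-only controls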;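 also: raw slope with 0.1% DMSO as baseline and bumetanide as block control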
HEK counter1 = acts in parental HEK cells, KCC2 counter-screen; shares compounds with KCC2 mod; HEK293 parental cells, thallium flux FluoZin2, ouabain; baseline-ratio fluorescence slope, 10–20 s after thallium; thallium flux rate (normalised fluorescence) at 10 µM; actives 46% (n = 3,700); AID 1716;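 active = thallium flux rate significantly above the same plate's solvent-only control wells, beyond their mean plus 3 SD; inconclusive = the two replicate wells gave conflicting results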
KCC2 retest ouab = KCC2 (human) modulation, ouabain retest | shares compounds with KCC2 mod | HEK293-KCC2, thallium flux FluoZin2 fluorescence; bidirectional: low = inhibitor, high = activator | raw Tl+ flux slope (below DMSO = inhibition, above = activation) at 10 µM | actives 48% (n = 3,700) | AID 1717;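 active = thallium flux slope beyond 3 SD from same-plate DMSO control mean in most replicates, usually higher, sometimes lower; inconclusive = repeat tests gave conflicting results; inactive = no significant difference from controls in most replicates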;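 also: slope of initial-normalized fluorescence between seconds 10 and 20 after thallium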
HEK293 Tl flux2 = counter-screen for KCC2 modulators: effect in parental HEK293 cells | thallium flux slope at 10 µM | AID 1718 | thallium flux FluoZin-2 fluorescence slope | actives 33% (n = 3,700) | shares compounds with KCC2 mod;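 active = thallium flux slope above the same plate's solvent-control mean plus 3 SD in both duplicate wells; inconclusive = duplicate wells that disagreed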;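 also: run without ouabain in cells lacking the KCC2 cotransporter; slope of fluorescence scaled to its starting value between 10 and 20 s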
An asterisk follows results filed as active; i = inactive; ? = inconclusive; · = no result given.

SMILES | Rad51 HR inh | CHT allo act | CHT inh | KCC2 mod | KCC2 sec1 | KCC2 bumet counter | KCC2 sec2 | HEK counter1 | KCC2 retest ouab | HEK293 Tl flux2
Cc1ccc(-c2n[nH]c(=S)n2/N=C/c2sccc2C)cc1 | · | i | i | 19* | 0.018 | 0.021* | 0.034 | 0.015* | 0.025* | 0.017*
CCOC(=O)c1c(N)n(-c2ccc(N)cc2)c2nc3ccccc3nc12 | · | i | i | -0.063 | · | · | · | · | · | ·
S=C(Nc1ccccc1)Nc1nccs1 | -3 | i | i | 138* | 0.01* | 0.084* | 0.05* | 0.07* | 0.069* | 0.039*
O=C(CSc1nnnn1-c1ccccc1)Nc1nsc(-c2ccccc2)n1 | · | i | i | -6.3* | 0.017 | 0.0049 | 0.024* | 0.0076 | 0.014 | 0.01
Cc1nc2c(-c3ccccc3)c[nH]n2c(=O)c1Cc1ccccc1 | 0 | i | i | 16* | 0.0067 | 0.025* | 0.036 | 0.02* | 0.03* | 0.019*
COc1cccc(C2C(C#N)=C(N)Oc3cc(C)oc(=O)c32)c1OC (stereo not drawn) | -1 | i | i | -0.54 | · | · | · | · | · | ·
CCOC(=O)CC(NC(=O)c1cc2ccccc2oc1=O)c1cccc([N+](=O)[O-])c1 (stereo not drawn) | · | i | i | -2.4 | · | · | · | · | · | ·
Cc1c(Cl)ccc(S(=O)(=O)Nc2cccnc2)c1Cl | · | i | i | · | · | · | · | · | · | ·
COc1ccc(CCN(C)C(=S)Nc2ccc(SC(F)F)cc2)cc1OC | · | i | i | · | · | · | · | · | · | ·
Cc1cc(C)c(S(=O)(=O)Nc2cccc(S(=O)(=O)N3CCOCC3)c2)c(C)c1 | · | i | i | · | · | · | · | · | · | ·
CCOC(=O)CSc1nnc(Cc2ccccc2)n1-c1cccc(Cl)c1 | -9 | i | i | -0.19 | · | · | · | · | · | ·
CCOc1ccccc1NC(=O)CSc1nnnn1Cc1ccccc1 | 2 | i | i | -2.6* | 0.0073 | 0.004 | 0.028 | 0.0072 | ? | 0.0094
Cc1cccc(/C(N)=N/OC(=O)COc2ccc(Cl)cc2)c1 | 5 | i | i | 0.18 | · | · | · | · | · | ·
Cc1ccc(NC(=O)CC2NCCNC2=O)cc1Cl (stereo not drawn) | 12 | i | i | -0.17 | · | · | · | · | · | ·
NC(=O)c1ccc(NC(=O)Cc2csc(-c3ccccc3)n2)cc1 | 9 | i | i | -0.87 | · | · | · | · | · | ·
COc1cccc(/C=N/N2C(=O)CSC2=S)c1O | · | i | i | 3.5* | 0.013* | 0.016* | 0.033 | 0.01* | ? | ?
Cc1nn(-c2ccc(F)cc2)c(Cl)c1/C=C(\CC(=O)O)c1nc2ccccc2s1 | -8 | i | i | -6.8* | 0.0088 | 0.0067 | ? | 0.0066 | 0.013* | 0.0098
O=C(Cn1cnc2c(nnn2Cc2ccccc2)c1=O)N1CCCc2ccccc21 | · | i | i | -4.5* | 0.0067 | 0.0051 | 0.022* | 0.008 | ? | 0.011
O=C(NC(=S)Nc1cccc(C(F)(F)F)c1)c1ccc2nonc2c1 | 17 | i | i | 52* | 0.024* | 0.12* | ? | 0.041* | 0.063* | 0.015*
O=C(CN1C(=O)NC2(CCCCCC2)C1=O)c1ccc2c(c1)OCCO2 | 1 | i | i | · | 0.0099 | 0.014* | 0.034 | ? | 0.022 | 0.011
C=CCn1c(=S)[nH]c2sccc2c1=O | -37 | i | i | 7.8* | 0.0068 | 0.015* | 0.036 | 0.017* | ? | 0.019*
Cc1ccc(-n2ncc3c(SCc4cccc(C)c4)ncnc32)cc1 | 0 | i | i | 6.6* | 0.0074 | 0.022* | 0.042* | 0.022* | 0.031* | 0.026*
COc1ccc(CNS(=O)(=O)c2cc(-c3cc(C)no3)ccc2C)cc1OC | · | i | i | · | · | · | · | · | · | ·
O=C(NCc1ccc(Cl)cc1)C1CCN(S(=O)(=O)N2CCOCC2)CC1 | -3 | i | i | 0.021 | · | · | · | · | · | ·
O=C1CN2NC(=S)N(c3ccccc3)C2=CN1c1ccc(Cl)cc1 | 20 | i | i | 0.97 | · | · | · | · | · | ·
SMILES | Rad51 HR inh | CHT allo act | CHT inh | KCC2 mod | KCC2 sec1 | KCC2 bumet counter | KCC2 sec2 | HEK counter1 | KCC2 retest ouab | HEK293 Tl flux2
Cn1c(SCC(=O)NCCN2C(=O)CSC2=O)nc2ccccc2c1=O | 0 | i | i | 6.4* | 0.019 | 0.013* | ? | 0.012* | 0.02 | 0.017*
COc1ccc2[nH]c(=O)c(CN(CCO)S(=O)(=O)c3ccc4c(c3)OCCO4)cc2c1 | · | i | i | 0.61 | · | · | · | · | · | ·
Cc1ccc2cc(CCNC(=O)CCCc3ccccc3)c(=O)[nH]c2c1C | · | i | i | · | · | · | · | · | · | ·
COc1ccc(-c2nnc(SCC(=O)N3CCCC3)o2)c(OC)c1 | · | i | i | · | · | · | · | · | · | ·
CCOC(=O)c1sc2nc[nH]c(=O)c2c1C | 7 | i | i | 5.8* | 0.0084 | 0.0064 | 0.03 | 0.0076 | 0.023 | ?
O=C1CC(c2ccccc2)=NN1c1nc(-c2ccccc2)cs1 | -1 | i | i | 9.7* | 0.013* | 0.039* | 0.03 | 0.013* | 0.034* | ?
CCC(C)Nc1nc2c(c(=O)[nH]c(=O)n2C)n1CCCc1ccccc1 (stereo not drawn) | · | i | i | · | · | · | · | · | · | ·
O=C(Nn1c(O)c(C=C2N=c3ccccc3=N2)sc1=S)c1ccccc1Cl | -11 | i | i | -4.4* | 0.017 | 0.0048 | 0.02* | 0.0077 | 0.014 | 0.012
COc1ccc(C(=O)NCCC(=O)NCc2cc(=O)n(C)c(=O)n2C)cc1 | · | i | i | · | · | · | · | · | · | ·
CCCn1c(N)c(C(=O)CSc2nc3ccccc3c(=O)n2Cc2ccccc2)c(=O)[nH]c1=O | 4 | i | i | 40* | 0.016* | 0.08* | 0.028 | 0.026* | 0.054* | 0.012*
Cc1ccc(C)c(S(=O)(=O)NC(C)C(=O)Nc2ccc(-c3nc4ccccc4s3)cc2)c1 (stereo not drawn) | -10 | i | i | 4.8* | 0.017 | 0.0059* | 0.03 | ? | 0.017 | 0.011
COCNc1nc(OCC#N)nc(N(C)C)n1 | -5 | i | i | 7.6* | 0.0069 | 0.0052 | 0.03 | 0.0084 | 0.019 | 0.012
COc1ccc(-n2c(Cc3cccn3C)nnc2SCC(=O)Nc2ccc(F)cc2)cc1 | 2 | i | i | -3.1* | 0.0089 | 0.005 | 0.036 | 0.0072 | 0.019 | 0.011
COc1ccc(NC(=S)NCCN2CCOCC2)c(OC)c1 | 0 | i | i | 0.051 | · | · | · | · | · | ·
